{"source": "ChEMBL document CHEMBL4371044", "about": "“Celastrol Promotes Weight Loss in Diet-Induced Obesity by Inhibiting the Protein Tyrosine Phosphatases PTP1B and TCPTP in the Hypothalamus” (J Med Chem, 2018)", "key": {"Mus musculus [1]": {"tested_on": "Mus musculus", "assay": "Antiobesity activity in high fat diet-induced obese Ptpn1fl/fl null C57BL/6 mouse assessed as reduction in body weight at 100 ug/kg, ip for 10 consecutive days", "format": "functional, organism-based", "procedure,_shortened": "(§1)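 Male Ptpn1fl/fl, Ptpn2fl/fl or double-floxed mice: chow 8 weeks, then high-fat diet (45% energy from fat) 12 weeks. Bilateral intra-ARC stereotaxic injection of rAAV-CMV-Cre-GFP or rAAV-CMV-GFP, 100 nL/side. After 2 weeks recovery, vehicle or 100 μg/kg ip daily at 6 pm for 10 days; body weight tracked; two-way repeated-measures ANOVA with Tukey test; means ± SEM.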"}, "Mus musculus [2]": {"tested_on": "Mus musculus", "assay": "Antiobesity activity in high fat diet-induced obese Ptpn2fl/fl null C57BL/6 mouse assessed as reduction in body weight at 100 ug/kg, ip for 10 consecutive days", "format": "functional, organism-based", "procedure,_shortened": "as §1"}, "Mus musculus [3]": {"tested_on": "Mus musculus", "assay": "Antiobesity activity in high fat diet-induced obese Ptpn1fl/fl null C57BL/6 mouse assessed as hypophagia at 100 ug/kg, ip for 10 consecutive days", "format": "functional, organism-based"}, "[4]": {"biological_target": "T1, Tyrosine-protein phosphatase non-receptor type 2 (Homo sapiens, UniProt P17706)", "T1 sequence (P17706 whole entry)": "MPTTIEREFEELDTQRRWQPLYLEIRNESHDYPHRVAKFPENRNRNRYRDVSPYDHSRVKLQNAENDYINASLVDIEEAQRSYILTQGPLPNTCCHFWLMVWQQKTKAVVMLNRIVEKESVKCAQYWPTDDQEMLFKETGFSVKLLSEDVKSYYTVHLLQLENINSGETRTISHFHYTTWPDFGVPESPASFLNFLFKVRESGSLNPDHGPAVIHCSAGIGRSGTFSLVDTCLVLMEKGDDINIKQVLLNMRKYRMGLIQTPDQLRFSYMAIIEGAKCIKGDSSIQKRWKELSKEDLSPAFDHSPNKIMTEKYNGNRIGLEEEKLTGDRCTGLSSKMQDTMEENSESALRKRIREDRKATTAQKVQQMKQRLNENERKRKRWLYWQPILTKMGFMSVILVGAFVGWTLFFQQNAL", "assay": "(§2) Inhibition of human N-terminal His6-tagged TCPTP catalytic domain (1 to 336 residues) expressed in Escherichia coli strain Rosetta2 (DE3) using DiFMUP as substrate preincubated for 10 mins followed by substrate addition and measured after 10 mins by fluorescence assay", "procedure,_shortened": "(§3)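 Tag-cleaved, SEC-purified enzyme at 1 nM, preincubated 10 min with compound at 15 concentrations from 0–500 μM (5% DMSO final) in 25 mM Bis-Tris propane pH 7.5, 50 mM NaCl, 2 mM EDTA. DiFMUP added at each construct's Km (10, 7, 10, 9 μM for PTP1B1−298, PTP1B1−393, TCPTP1−296, TCPTP1−336). Read ex 358/em 455 nm continuously 10 min at 37 °C; triplicate; log(inhibitor)-response fit.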"}, "[5]": {"biological_target": "T2, Tyrosine-protein phosphatase non-receptor type 1 (Homo sapiens, UniProt P18031)", "T2 sequence (P18031 whole entry)": "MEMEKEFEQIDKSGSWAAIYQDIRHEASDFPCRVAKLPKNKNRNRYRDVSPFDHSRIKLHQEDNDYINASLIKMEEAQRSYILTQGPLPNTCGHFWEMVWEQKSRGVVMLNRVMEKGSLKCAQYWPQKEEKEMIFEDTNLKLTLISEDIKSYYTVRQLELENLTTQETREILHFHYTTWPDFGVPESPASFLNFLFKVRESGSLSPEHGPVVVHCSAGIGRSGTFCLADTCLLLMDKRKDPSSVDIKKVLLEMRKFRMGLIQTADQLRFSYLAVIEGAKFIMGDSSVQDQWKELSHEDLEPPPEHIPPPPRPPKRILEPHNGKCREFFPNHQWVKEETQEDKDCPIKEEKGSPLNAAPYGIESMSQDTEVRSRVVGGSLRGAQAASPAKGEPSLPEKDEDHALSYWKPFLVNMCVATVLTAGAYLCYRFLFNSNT", "assay": "Inhibition of human N-terminal His6-tagged PTP1B catalytic domain (1 to 298 residues) expressed in Escherichia coli strain Rosetta2 (DE3) using DiFMUP as substrate preincubated for 10 mins followed by substrate addition and measured after 10 mins by fluorescence assay", "procedure,_shortened": "as §3"}, "[6]": {"biological_target": "T3, Tyrosine-protein phosphatase non-receptor type 1 (Homo sapiens) (UniProt P18031)", "T3 sequence (whole entry)": "T2 sequence (P18031 whole entry)", "assay": "Non competitive inhibition of human N-terminal His6-tagged PTP1B catalytic domain (1 to 393 residues) expressed in Escherichia coli strain Rosetta2 (DE3) using DiFMUP as substrate preincubated for 10 mins followed by substrate addition and measured after 10 mins by Michaelis-Menten plot analysis"}, "[7]": {"biological_target": "T4, Tyrosine-protein phosphatase non-receptor type 2 (Homo sapiens) (UniProt P17706)", "T4 sequence (whole entry)": "T1 sequence (P17706 whole entry)", "assay": "Inhibition of human N-terminal His6-tagged TCPTP catalytic domain (1 to 336 residues) expressed in Escherichia coli strain Rosetta2 (DE3) up to 500 uM using pNPP as substrate preincubated for 10 mins followed by substrate addition and measured after 10 mins by fluorescence assay"}, "[8]": {"biological_target": "T3, Tyrosine-protein phosphatase non-receptor type 1 (Homo sapiens)", "assay": "Non-competitive inhibition of human N-terminal His6-tagged PTP1B catalytic domain (1 to 393 residues) expressed in Escherichia coli strain Rosetta2 (DE3) at 500 uM in presence of 4'-aminoxanilic acid by STD-NMR spectroscopic method"}, "[9]": {"biological_target": "T3, Tyrosine-protein phosphatase non-receptor type 1 (Homo sapiens)", "assay": "Inhibition of human N-terminal His6-tagged PTP1B catalytic domain (1 to 393 residues) expressed in Escherichia coli strain Rosetta2 (DE3) using DiFMUP as substrate preincubated for 10 mins followed by substrate addition and measured after 10 mins in presence of 0.05% Tween20 by fluorescence assay", "procedure,_shortened": "(§4)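 DiFMUP IC50 assay (1 nM enzyme, 10 min preincubation, substrate at Km, 37 °C, ex 358/em 455 nm), repeated as an aggregation check under three altered conditions: 10-fold enzyme (10 nM), 0.05% Tween 20, or 0.1 mg/mL BSA in buffer.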"}, "[10]": {"biological_target": "T4, Tyrosine-protein phosphatase non-receptor type 2 (Homo sapiens)", "assay": "Inhibition of human N-terminal His6-tagged TCPTP catalytic domain (1 to 336 residues) expressed in Escherichia coli strain Rosetta2 (DE3) using DiFMUP as substrate preincubated for 10 mins followed by substrate addition and measured after 10 mins in presence of 0.1 mg/ml BSA by fluorescence assay", "procedure,_shortened": "as §4"}, "Mus musculus [11]": {"tested_on": "Mus musculus", "assay": "Antiobesity activity in high fat diet-induced obese Ptpn1fl/fl null C57BL/6 mouse treated with rAAV-CMV-Cre-GFP for deletion of PTP1B assessed as reduction in body weight at 100 ug/kg, ip for 10 consecutive days", "format": "functional, organism-based", "procedure,_shortened": "as §1"}, "Mus musculus [12]": {"tested_on": "Mus musculus", "assay": "Antiobesity activity in high fat diet-induced obese Ptpn1fl/fl null C57BL/6 mouse treated with rAAV-CMV-Cre-GFP for deletion of TCPTP assessed as reduction in body weight at 100 ug/kg, ip for 10 consecutive days", "format": "functional, organism-based", "procedure,_shortened": "as §1"}, "[13]": {"biological_target": "T4, Tyrosine-protein phosphatase non-receptor type 2 (Homo sapiens)", "assay": "as §2, with “10 mins in presence of 10 fold higher enzyme concentration by fluorescence” for “10 mins by fluorescence”", "procedure,_shortened": "as §4"}, "[14]": {"biological_target": "T4, Tyrosine-protein phosphatase non-receptor type 2 (Homo sapiens)", "assay": "Inhibition of human N-terminal His6-tagged TCPTP catalytic domain (1 to 296 residues) expressed in Escherichia coli strain Rosetta2 (DE3) by NMR spectroscopy"}}, "note": "Calls of active or inactive are those of the source. No cut-off for these calls is given here."}
{"smiles": "CC1=C(O)C(=O)C=C2C1=CC=C1[C@@]2(C)CC[C@@]2(C)[C@@H]3C[C@](C)(C(=O)O)CC[C@]3(C)CC[C@]12C", "note": "[CELASTROL]", "values": [{"measurement": "Activity", "setting": "Mus musculus [1]", "value": "Active"}, {"measurement": "Activity", "setting": "Mus musculus [2]", "value": "Active"}, {"measurement": "Activity", "setting": "Mus musculus [3]", "value": "Active"}, {"measurement": "IC50", "setting": "[4]", "value": 18.8, "unit": "µM"}, {"measurement": "IC50", "setting": "[5]", "value": 4.8, "unit": "µM"}, {"measurement": "inhibition", "setting": "[6]", "value": "Active"}, {"measurement": "inhibition", "setting": "[7]", "value": "Active"}, {"measurement": "inhibition", "setting": "[8]", "value": "Active"}, {"measurement": "inhibition", "setting": "[9]", "value": "Active"}, {"measurement": "inhibition", "setting": "[10]", "value": "Active"}, {"measurement": "Activity", "setting": "Mus musculus [11]", "value": "inactive"}, {"measurement": "Activity", "setting": "Mus musculus [12]", "value": "inactive"}, {"measurement": "inhibition", "setting": "[13]", "value": "Active"}, {"measurement": "Activity", "setting": "[14]", "value": "Active"}]}
